Experimental data as given in ChEMBL document CHEMBL1817554, “Design of HIV-1 protease inhibitors with C3-substituted hexahydrocyclopentafuranyl urethanes as P2-ligands: synthesis, biological evaluation, and protein-ligand X-ray crystal structure” (J Med Chem, 2011).

Experiments:
[1] = tested on: Human immunodeficiency virus 1; test: Antiviral activity against multidrug-resistant Human immunodeficiency virus 1 subtype B harboring protease L10I, L33I, M36I, M46I, F53L, K55R, I62 V, L63P, A71 V, G73S, V82A, L90M, I93L mutation infected in PHA-stimulated human PBMC assessed as inhibition of p24 Gag protein production; assay type: functional, organism-based
Summary of the method: (§1)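 PHA-stimulated PBMCs served as target cells, and inhibition of p24 Gag protein production was the end point. Fold change was taken against the wild-type HIV-1ERS104pre IC50. Each assay was run in duplicate or triplicate. Values are means (±1 standard deviation) from three independent experiments.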

[2] = tested on: Human immunodeficiency virus 1; test: Antiviral activity against multidrug-resistant Human immunodeficiency virus 1 MDR/C harboring protease L10I, I15 V, K20R, L24I, M36I, M46L, I54V, I62 V, L63P, K70Q, V82A, L89 M mutation infected in PHA-stimulated human PBMC assessed as inhibition of p24 Gag protein production; assay type: functional, organism-based; summary of the method: as §1
[3] = tested on: Human immunodeficiency virus 1; test: Antiviral activity against multidrug-resistant Human immunodeficiency virus 1 MDR/G harboring protease L10I, V11I, T12E, I15 V, L19I, R41K, M46L, L63P, A71T, V82A, L90 M mutation infected in PHA-stimulated human PBMC assessed as inhibition of p24 Gag protein production; assay type: functional, organism-based; summary of the method: as §1
[4] = tested on: Human immunodeficiency virus 1; test: Antiviral activity against multidrug-resistant Human immunodeficiency virus 1 MDR/TM harboring protease L10I, K14R, R41K, M46L, I54V, L63P, A71V, V82A, L90M, I93L mutation infected in PHA-stimulated human PBMC assessed as inhibition of p24 Gag protein production; assay type: functional, organism-based; summary of the method: as §1
[5] = tested on: Human immunodeficiency virus 1; test: Ratio of IC50 for Human immunodeficiency virus 1 MDR/B to IC50 for wild-type Human immunodeficiency virus 1 ERS104pre; assay type: functional
[6] = tested on: Human immunodeficiency virus 1; test: Ratio of IC50 for Human immunodeficiency virus 1 MDR/C to IC50 for wild-type Human immunodeficiency virus 1 ERS104pre; assay type: functional
[7] = tested on: Human immunodeficiency virus 1; test: Ratio of IC50 for Human immunodeficiency virus 1 MDR/G to IC50 for wild-type Human immunodeficiency virus 1 ERS104pre; assay type: functional
Summary of the method: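 Antiviral IC50s measured against each multidrug-resistant clinical isolate and wild-type HIV-1ERS104pre in PHA-stimulated PBMCs as target cells, with inhibition of p24 Gag production as the end point. The fold change is the isolate IC50 divided by the wild-type IC50. Assays were run in duplicate or triplicate; values are means (±1 SD) of three independent experiments.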

[8] = tested on: Human immunodeficiency virus 1; test: Ratio of IC50 for Human immunodeficiency virus 1 MDR/TM to IC50 for wild-type Human immunodeficiency virus 1 ERS104pre; assay type: functional
Protease = Protease (Human immunodeficiency virus 1, UniProt Q9YQ12); test: Inhibition of Human immunodeficiency virus 1 protease assessed as release of fluorescent N-terminal tripeptide using fluorogenic substrate by continuous fluorometric assay
[9] = tested on: Human immunodeficiency virus 1; test: Antiviral activity against Human immunodeficiency virus 1 LAI infected in human MT2 cells by MTT assay
[10] = tested on: Human immunodeficiency virus 1; test: Antiviral activity against wild type Human immunodeficiency virus 1 ERS104pre infected in PHA-stimulated human PBMC assessed as inhibition of p24 Gag protein production; assay type: functional, organism-based; summary of the method: as §1

Chain of Protease (Q9YQ12 whole entry): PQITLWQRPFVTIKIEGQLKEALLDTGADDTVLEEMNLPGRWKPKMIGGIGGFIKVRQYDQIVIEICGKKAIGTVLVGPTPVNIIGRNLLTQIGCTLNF

SMILES	Ki (Protease)	IC50 [9]	other results
CC(C)CN(C[C@@H](O)[C@H](Cc1ccccc1)NC(=O)O[C@H]1CCOC1)S(=O)(=O)c1ccc(N)cc1	–	–	IC50 [1]: 930 nM; IC50 [2]: 260 nM; IC50 [3]: 380 nM; IC50 [4]: 190 nM; Ratio IC50 [5]: 31; Ratio IC50 [6]: 9; Ratio IC50 [7]: 12; Ratio IC50 [8]: 6
CC(C)CN(C[C@@H](O)[C@H](Cc1ccccc1)NC(=O)O[C@@H]1C[C@@H]2[C@H](O)CO[C@@H]2C1)S(=O)(=O)c1ccc(N)cc1	0.079 nM	25 nM	–
COc1ccc(S(=O)(=O)N(CC(C)C)C[C@@H](O)[C@H](Cc2ccccc2)NC(=O)O[C@@H]2C[C@@H]3[C@H](C)CO[C@@H]3C2)cc1	0.16 nM	25 nM	–
COc1ccc(S(=O)(=O)N(CC(C)C)C[C@@H](O)[C@H](Cc2ccccc2)NC(=O)O[C@@H]2C[C@@H]3[C@@H](OC)CO[C@@H]3C2)cc1	0.006 nM	3.4 nM	–
COc1ccc(S(=O)(=O)N(CC(C)C)C[C@@H](O)[C@H](Cc2ccccc2)NC(=O)O[C@@H]2C[C@@H]3[C@@H](O)CO[C@@H]3C2)cc1	–	2.9 nM	IC50 [10]: 2.9 nM; IC50 [1]: 29 nM; IC50 [2]: 22 nM; IC50 [3]: 4.5 nM; IC50 [4]: 3.1 nM
CC(C)CN(C[C@@H](O)[C@H](Cc1ccccc1)NC(=O)O[C@@H]1C[C@@H]2[C@@H](O)CO[C@@H]2C1)S(=O)(=O)c1ccc(N)cc1	0.006 nM	36 nM	–
COc1ccc(S(=O)(=O)N(CC(C)C)C[C@@H](O)[C@H](Cc2ccccc2)NC(=O)O[C@@H]2C[C@@H]3[C@H](N(C)C)CO[C@@H]3C2)cc1	12.5 nM	–	–
COc1ccc(S(=O)(=O)N(CC(C)C)C[C@@H](O)[C@H](Cc2ccccc2)NC(=O)O[C@@H]2C[C@@H]3C(=O)CO[C@@H]3C2)cc1	0.95 nM	14 nM	–
COc1ccc(S(=O)(=O)N(CC(C)C)C[C@@H](O)[C@H](Cc2ccccc2)NC(=O)O[C@@H]2C[C@@H]3[C@H](O)CO[C@@H]3C2)cc1	0.077 nM	7 nM	IC50 [10]: 20 nM; IC50 [1]: > 1000 nM; IC50 [2]: > 1000 nM; IC50 [3]: 270 nM; IC50 [4]: 41 nM
COc1ccc(S(=O)(=O)N(CC(C)C)C[C@@H](O)[C@H](Cc2ccccc2)NC(=O)O[C@@H]2C[C@@H]3[C@H](OC)CO[C@@H]3C2)cc1	0.39 nM	37 nM	–
CC(C)CN(C[C@@H](O)[C@H](Cc1ccccc1)NC(=O)O[C@@H]1C[C@@H]2[C@H](O)CO[C@@H]2C1)S(=O)(=O)c1ccc(CO)cc1	0.06 nM	19 nM	–
COc1ccc(S(=O)(=O)N(CC(C)C)C[C@@H](O)[C@H](Cc2ccccc2)NC(=O)O[C@@H]2C[C@@H]3[C@@H](C)CO[C@@H]3C2)cc1	0.017 nM	–	–
